# According to ChEMBL document CHEMBL1141198, “Design and synthesis of tri-ring P3 benzamide-containing aminonitriles as potent, selective, orally effective inhibitors of cathepsin K” (J Med Chem, 2005):
# Assays:
# [1] = target: Cathepsin S (Homo sapiens, UniProt P25774); assay: Inhibitory constant against human cathepsin S using Z-Val-Val-Arg-AMC substrate; settings: read-out: Ki app
# Method in brief: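 Recombinant human cathepsin S at 500 pM in 50 mM MES pH 6.5, 2.5 mM β-mercaptoethanol, 2.5 mM EDTA, 100 mM NaCl, 0.001% BSA, 10% DMSO. 30 min enzyme–inhibitor preincubation at 21–24 °C, 8 inhibitor concentrations. Started with 60 μM Z-Val-Val-Arg-AMC; initial rates by AMC fluorescence (ex 355/em 460). Ki(app) by Morrison tight-binding fit.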
# [2] = tested on: Rattus norvegicus; assay: Mean residence time in rat administered with 0.5 mg/kg, iv; format: functional, organism-based; design: dose 0.5 mg/kg
# Method in brief: (§1)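 Rats, three per study, cassette iv dosing of up to four compounds. Formulation DMSO (<20%), PEG 400 (<20%) and water at 0.5 mg/mL per compound, given at 1 mL/kg for 0.5 mg/kg per compound.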
# [3] = target: Cathepsin B (Homo sapiens, UniProt P07858); assay: Inhibitory constant against human cathepsin B using Boc-Leu-Lys-Arg-AMC substrate; settings: read-out: Ki app
# [4] = tested on: Rattus norvegicus; assay: Terminal half-life in rat administered with 0.5 mg/kg, iv; format: functional, organism-based; design: dose 0.5 mg/kg; method in brief: as §1
# [5] = Maximum concentration in rat administered with 0.5 mg/kg, iv; format: ADME, organism-based; design: dose 0.5 mg/kg, route intravenous; settings: in vivo
# [6] = tested on: Osteoclast; assay: In vitro bone resorption in isolated rabbit osteoclasts; format: functional, cell-based; settings: Oryctolagus cuniculus
# Method in brief: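 Bovine bone degraded by isolated rabbit osteoclasts; collagen degradation read by ELISA. 8-point dose–response curves; IC50 derived.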
# [7] = target: Cathepsin K (Homo sapiens) (UniProt P43235); assay: Inhibitory constant against human cathepsin K using Z-Phe-Arg-AMC substrate; settings: read-out: Ki app
# [8] = target: Procathepsin L (Homo sapiens, UniProt P07711); assay: Inhibitory constant against human cathepsin L using Z-Phe-Arg-AMC substrate; settings: read-out: Ki app
# Method in brief: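 Recombinant human cathepsin L at 500 pM in 50 mM MES pH 5.5, 2.5 mM DTT, 2.5 mM EDTA, 10% DMSO. Enzyme preincubated with inhibitor (8 concentrations) 30 min at 21–24 °C. Reaction started with 10 μM Z-Phe-Arg-AMC; AMC fluorescence (ex 355/em 460 nm) over first ~5 min. Ki(app) fitted with Morrison tight-binding model.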
# Sequence of Cathepsin S (P25774 whole entry): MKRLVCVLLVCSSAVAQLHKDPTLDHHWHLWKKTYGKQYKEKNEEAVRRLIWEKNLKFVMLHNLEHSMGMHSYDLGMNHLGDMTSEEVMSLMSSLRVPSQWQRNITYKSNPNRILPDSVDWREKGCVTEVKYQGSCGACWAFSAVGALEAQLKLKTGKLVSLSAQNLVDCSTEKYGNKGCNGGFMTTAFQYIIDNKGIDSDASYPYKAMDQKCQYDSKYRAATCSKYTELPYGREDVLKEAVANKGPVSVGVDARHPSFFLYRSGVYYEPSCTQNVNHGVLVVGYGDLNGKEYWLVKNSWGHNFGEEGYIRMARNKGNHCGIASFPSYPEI
# Sequence of Procathepsin L (P07711 whole entry): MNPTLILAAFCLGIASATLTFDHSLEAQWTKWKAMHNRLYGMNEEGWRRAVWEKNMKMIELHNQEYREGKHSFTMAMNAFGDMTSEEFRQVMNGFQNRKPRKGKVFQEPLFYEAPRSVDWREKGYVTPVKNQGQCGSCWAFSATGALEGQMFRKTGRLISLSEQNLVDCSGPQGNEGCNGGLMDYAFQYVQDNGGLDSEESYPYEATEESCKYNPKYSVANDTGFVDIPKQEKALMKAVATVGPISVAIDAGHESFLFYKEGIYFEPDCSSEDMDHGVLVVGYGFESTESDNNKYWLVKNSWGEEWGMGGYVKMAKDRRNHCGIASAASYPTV
SMILES,Ki [1] [µM],MRT [2] [h],Ki [3] [µM],T1/2 [4] [h],Cmax [5] [nM],IC50 [6] [nM],Ki [7] [nM],Ki [8] [µM]
CN1CCN(N(C)c2nc(-c3ccc(C(=O)NC4(C(=O)NCC#N)CCCCC4)cc3)cs2)CC1,21,1.03,0.89,1.53,470,11,0.25,8.9
CN1CCC[C@H]1COc1ccc(-c2ccc(C(=O)NC3(C(=O)NCC#N)CCCCC3)cc2)cc1,10,,0.59,,,24,< 0.25,4
CN1CCC(N(C)c2ccc(-c3ccc(C(=O)NC4(C(=O)NCC#N)CCCCC4)cc3)cc2)C1 (centres undefined),8.7,,0.34,,,33,< 0.25,2
N#CCNC(=O)C1(NC(=O)c2ccc(Br)s2)CCCCC1,1.4,,3.1,,,,16,5.9
N#CCNC(=O)C1(NC(=O)CCc2ccccc2)CCCCC1,34,,99,,,,410,> 150
N#CCNC(=O)C1(NC(=O)c2ccc(-c3csc(N4CCOCC4)n3)cc2)CCCCC1,13,0.467,3.1,0.483,1400,35,2.3,74
N#CCNC(=O)[C@H](Cc1ccc2ccccc2c1)NC(=O)OCc1ccccc1,0.18,,3,,,,30000,0.054
CN1CCN(c2ccc(C(=O)NC3(C(=O)NCC#N)CCCCC3)cc2)CC1,16,,2.7,,,,1.5,9.6
N#CCNC(=O)C1(NC(=O)c2ccc(-c3csc(OC4CCNCC4)n3)cc2)CCCCC1,68,1.23,0.74,2.53,1400,43,0.57,11
N#CCNC(=O)C1(NC(=O)c2ccc(Br)cc2)CCCCC1,10,,2.3,,,,18,17
N#CCNC(=O)C1(NC(=O)OCc2ccccc2)CC1,> 150,,> 150,,,,> 150000,> 150
N#CCNC(=O)C1(NC(=O)c2csc(-c3ccncc3)n2)CCCCC1,4,,9.3,,,,150,> 150
N#CCNC(=O)C1(NC(=O)c2cccc(-c3ccccc3)c2)CCCCC1,1.9,,8.3,,,,210,22
N#CCNC(=O)C1(NC(=O)c2ccc(-c3ccccc3)cc2)CCCCC1,8.8,,1.3,,,,6.2,23
N#CCNC(=O)C1(NC(=O)c2ccc(-c3csc(CN4CCOCC4)n3)cc2)CCCCC1,0.25,0.26,3.8,,550,210,8.7,2.2
CN1CCN(S(=O)(=O)c2ccc(C(=O)NC3(C(=O)NCC#N)CCCCC3)cc2)CC1,102,,3.1,,,,13,71
N#CCNC(=O)C1(NC(=O)c2ccc(N3CCOCC3)cc2)CCCCC1,42,,8.6,,,,19,50
CC(C[C@H](NC(=O)OCc1ccccc1)C(=O)NCC#N)C(F)(F)F (some centres undefined),0.4,,> 150,,,,350,22
CN1CCN(Cc2nc(-c3ccc(C(=O)NC4(C(=O)NCC#N)CCCCC4)cc3)cs2)CC1,42,1.25,1.5,1.28,430,60,0.94,19
CN(C)c1ccc(-c2ccc(C(=O)NC3(C(=O)NCC#N)CCCCC3)cc2)cc1,5.7,,0.68,,,,2,3.2
CC[C@H](C)[C@H](NC(=O)OCc1ccccc1)C(=O)NCC#N,14,,70,,,,1500,25
CC(C)N(C)C1CCN(c2nc(-c3ccc(C(=O)NC4(C(=O)NCC#N)CCCCC4)cc3)cs2)CC1,3.2,2.02,1.4,1.92,430,11,1.6,15
CC(C)NC1CCN(c2nc(-c3ccc(C(=O)NC4(C(=O)NCC#N)CCCCC4)cc3)cs2)CC1,33,2.42,0.76,2.55,660,19,0.59,12

SMILES,Ki [1] [µM],MRT [2] [h],Ki [3] [µM],T1/2 [4] [h],Cmax [5] [nM],IC50 [6] [nM],Ki [7] [nM],Ki [8] [µM]
CN1CCC(C)(c2nc(-c3ccc(C(=O)NC4(C(=O)NCC#N)CCCCC4)cc3)cs2)CC1,30,2.33,1.1,2.28,440,46,0.95,7.6
CN1CCC(c2nc(-c3ccc(C(=O)NC4(C(=O)NCC#N)CCCCC4)cc3)cs2)CC1,20,0.233,1.4,0.717,1430,61,1.6,15
CN(C)C1CCN(c2nc(-c3ccc(C(=O)NC4(C(=O)NCC#N)CCCCC4)cc3)cs2)C1 (centres undefined),26,0.683,1.7,0.633,300,110,0.79,12
N#CCNC(=O)C1(NC(=O)c2ccc(-c3csc(N4CCN(C5CCOCC5)CC4)n3)cc2)CCCCC1,17,0.983,0.84,1.07,490,8,0.47,> 150
CC(C)C[C@@H](NC(=O)OCc1ccccc1)C(=O)NCC#N,13.6,,> 150,,,,13000,> 150
CCCC[C@H](NC(=O)OCc1ccccc1)C(=O)NCC#N,0.86,,> 150,,,,490,37
CC(C)C[C@H](NC(=O)OCc1ccccc1)C(=O)NCC#N,0.143,,123,,,,34.7,2.79
N#CCNC(=O)C1(NC(=O)c2ccc(-c3ccc(-c4ccno4)cc3)cc2)CCCCC1,2.5,,1.8,,,37,5.4,0.42
CC(C)C[C@](C)(NC(=O)OCc1ccccc1)C(=O)NCC#N,4.2,,> 150,,,,1800,> 150
N#CCNC(=O)C1(NC(=O)OCc2ccccc2)CCCC1,> 150,,110,,,,1500,> 150
C#Cc1ccc(C(=O)NC2(C(=O)NCC#N)CCCCC2)cc1,15,,1.1,,,,13,18
CC(C)(C)[C@H](NC(=O)OCc1ccccc1)C(=O)NCC#N,> 150,,> 150,,,,1900,> 150
N#CCNC(=O)C1(NC(=O)c2ccc(N)cc2)CCCCC1,6.5,,10,,,,32,45
CC(C)(C)C[C@H](NC(=O)OCc1ccccc1)C(=O)NCC#N,0.15,,63,,,,230,23
C[C@@H](O)[C@H](NC(=O)OCc1ccccc1)C(=O)NCC#N,42,,> 150,,,,11000,14
CN1CCN(C(=O)c2ccc(C(=O)NC3(C(=O)NCC#N)CCCCC3)cc2)CC1,110,,13,,,,14,> 150
N#CCNC(=O)[C@@H](NC(=O)OCc1ccccc1)c1ccccc1,3.5,,> 150,,,,17000,88
N#CCNC(=O)C1(NC(=O)OCc2ccccc2)CCCCC1,31,,64,,,,84,95
CCCN1CCN(c2ccc(C(=O)NC3(C(=O)NCC#N)CCCCC3)cc2)CC1 [BALICATIB],28,,2.9,,,,,18
CN(C)c1ccc(C(=O)NC2(C(=O)NCC#N)CCCCC2)cc1,35,,5.2,,,,3.3,48
COCCN1CCN(c2nc(-c3ccc(C(=O)NC4(C(=O)NCC#N)CCCCC4)cc3)cs2)CC1,20,0.683,1.3,1.97,1780,4,0.48,6.4
N#CCNC(=O)C1(NC(=O)c2cccc(Br)c2)CCCCC1,6.2,,7.9,,,,230,7.9
